Hits are enriched below; roughly 2.4% of the tested compounds scored in any of these assays.
Myeloid diff 2 = compounds promoting myeloid differentiation. 360,000 compounds, 1% hits. ER-HoxA9 myeloid progenitors, lysozyme-GFP differentiation, flow cytometry. calls only at 10 µM;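 active = normalized GFP-positive differentiation at or above the plate's own cutoff, the solvent-only control mean plus 3 SD; inconclusive = no clear call, values can overlap the other calls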;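 also: cells exposed to compound for four days before flow analysis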
beta cell repl = MIN6 beta-cell proliferation induction; MIN6 cells proliferation, ATPlite luminescence, 48 h; cells starved in 0.2% serum; 100% = growth in 10% serum; proliferation, % at 10 µM; 330,000 compounds, 0.29% hits;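 active = compounds whose signal lies at least 3.5 SD above the mean of all wells on their plate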;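 also: 0% = DMSO-treated cells in low-serum medium and 100% = 10% serum control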
SENP1 inh = SENP1 (human) catalytic domain inhibition; recombinant SENP1 catalytic domain, CyPet-SUMO1-YPet FRET cleavage; inhibition, % at 10 µM; 360,000 compounds, 0.21% hits;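 active = inhibition at least 30% at 10 µM, raw YFP signal under a set limit, fluorescence ratio 0.5 to 1.5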;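 also: 0% = enzyme with DMSO and 100% = no enzyme wells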
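material = recombinant human SENP1 catalytic domain, His6-tagged | quantity = 20 pM enzyme | reagent = 25 nM SUMO1 FRET substrate | compound dosing = 10 µM single point, 0.5% DMSO | timing = 50 min enzyme reaction, room temperature, light-protected | detection = FRET, CFP and YFP emission | control set = no-enzyme low, enzyme-DMSO high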
MT1-MMP act inh = blocks activation of human MT1-MMP. HT1080 RFP-PRO-GFP cells, GFP/RFP ratio fluorescence, overnight; percent of plate control window, DMSO zero. GFP/RFP ratio change, % at 20 µM. 360,000 compounds, 0.061% hits. AID 651647;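 active = GFP/RFP ratio change of at least 30% with cell ATP level not reduced by more than half and red fluorescence within 50% of control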
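Material: RFP-PRO-GFP reporter HT1080 cells. Dosing: single-point 20 µM compound, 1% DMSO. Controls: DMSO and RFP-L50D-GFP cell wells. Timing: cells overnight before dosing, compound overnight, 37 °C, 5% CO2. Measure: GFP/RFP fluorescence ratio.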
DAGLB inhibitor = blocks human DAGLB lipase activity; inhibition, % at 5.17 µM; Q8NCG7; 340,000 compounds, 0.059% hits; HEK293T DAGLB membrane lysate, EnzChek fluorogenic substrate; in the data active = inhibition above about 34%;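 also: 0% = enzyme with vehicle and 100% = wells lacking enzyme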
Target sequence (Q8NCG7 whole entry, looked up): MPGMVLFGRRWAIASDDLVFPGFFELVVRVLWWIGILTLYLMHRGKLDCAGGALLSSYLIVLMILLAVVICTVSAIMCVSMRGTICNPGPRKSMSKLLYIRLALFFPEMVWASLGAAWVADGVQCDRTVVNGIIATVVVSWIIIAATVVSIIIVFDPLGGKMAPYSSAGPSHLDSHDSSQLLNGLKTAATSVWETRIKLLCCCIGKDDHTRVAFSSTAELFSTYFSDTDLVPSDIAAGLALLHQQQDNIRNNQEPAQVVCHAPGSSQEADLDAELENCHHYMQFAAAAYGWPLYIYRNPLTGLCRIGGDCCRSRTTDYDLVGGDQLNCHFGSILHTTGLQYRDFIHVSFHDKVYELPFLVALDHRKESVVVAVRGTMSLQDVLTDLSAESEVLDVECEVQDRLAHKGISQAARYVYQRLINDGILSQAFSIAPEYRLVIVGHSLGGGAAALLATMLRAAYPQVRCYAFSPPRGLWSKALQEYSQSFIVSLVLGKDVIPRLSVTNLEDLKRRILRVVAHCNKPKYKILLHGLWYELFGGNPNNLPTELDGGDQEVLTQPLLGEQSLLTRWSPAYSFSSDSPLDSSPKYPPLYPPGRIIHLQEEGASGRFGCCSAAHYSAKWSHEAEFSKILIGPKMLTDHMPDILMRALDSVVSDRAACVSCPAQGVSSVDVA
CendR NRP1 mod = modulators of CendR peptide binding to human neuropilin-1. FAM-RPARPAR peptide binding to NRP-1, fluorescence polarization. inhibition, % at 25 µM. 360,000 compounds, 0.85% hits;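 active = inhibition or corrected inhibition above about 18%, plus a signal ratio from 0.5 to 1.5, limit read from the data, passing the limit was not always enough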
Active calls of the source: *.

Results for O=C1N[C@H]2CC=C[C@H]2Nc2ccccc21 ?
Myeloid diff 2: active; SENP1 inh: -1; MT1-MMP act inh: 2; DAGLB inhibitor: -1; CendR NRP1 mod: 2

What do the screens show for `Cc1ccc(/C=C\c2nccc3c2[nH]c2ccccc23)cc1`?
Myeloid diff 2: active; beta cell repl: -6; SENP1 inh: -30; MT1-MMP act inh: -22; DAGLB inhibitor: -8; CendR NRP1 mod: -4

How did O=C(O)c1cccc(N2C(=O)/C(=C/c3ccc([N+](=O)[O-])cc3)C=C2c2ccccc2)c1 do in these assays?
Myeloid diff 2: inactive; beta cell repl: -6; SENP1 inh: 32*; MT1-MMP act inh: -4; DAGLB inhibitor: 7; CendR NRP1 mod: -84

Results for CC(C)NC(=S)N/N=C/c1cccnc1 ?
Myeloid diff 2: inactive; beta cell repl: 0; SENP1 inh: 0; MT1-MMP act inh: 1; DAGLB inhibitor: -1; CendR NRP1 mod: 37*

Results for COc1cccc(OCCNC(=O)Nc2cc(F)c(F)cc2Cl)c1 ?
Myeloid diff 2: inactive; beta cell repl: -1; SENP1 inh: 2; MT1-MMP act inh: 7; DAGLB inhibitor: -7; CendR NRP1 mod: 25*

Results for CN1C[C@@H]2C(c3ccc(Cl)nc3)C3(c4ccccc4)CC2(C3)[C@H]1c1ccccc1 (stereo partly specified) ?
Myeloid diff 2: inactive; beta cell repl: -8; SENP1 inh: 0; MT1-MMP act inh: -3; DAGLB inhibitor: -7; CendR NRP1 mod: 23*

What do the screens show for `Cc1nc2ccccc2n1C(C)c1nc2ccccc2n1CC(=O)c1ccc(OC(F)(F)F)cc1` (stereo unspecified)?
Myeloid diff 2: inactive; SENP1 inh: -1; MT1-MMP act inh: 2; CendR NRP1 mod: 5

What do the screens show for `CC(C)C(=O)N1CCC2(CC1)Oc1ccc(F)cc1C(=O)C21CC(c2ccc(Cl)cc2)=NO1` (stereo unspecified)?
Myeloid diff 2: inactive; beta cell repl: -8; SENP1 inh: 3; MT1-MMP act inh: -10; DAGLB inhibitor: 0; CendR NRP1 mod: 25*

Results for CCOc1nc2cnccc2n(CC(=O)Nc2c(F)c(F)cc(F)c2F)c1=O ?
Myeloid diff 2: inactive; beta cell repl: -1; SENP1 inh: 0; MT1-MMP act inh: 0; DAGLB inhibitor: 0; CendR NRP1 mod: -2

What do the screens show for `COc1ccccc1N1N=C(c2ccc([N+](=O)[O-])cc2)CC1c1ccccc1` (stereo unspecified)?
Myeloid diff 2: active; beta cell repl: -3; SENP1 inh: 90; MT1-MMP act inh: -75; DAGLB inhibitor: 21; CendR NRP1 mod: -108

What do the screens show for `Cc1cc(NCCNC2=CC(=O)CCC2)nc2ccccc12`?
Myeloid diff 2: inactive; beta cell repl: -1; SENP1 inh: -11; MT1-MMP act inh: 5; DAGLB inhibitor: -1; CendR NRP1 mod: 16

How did CC1O[C@@H]2O[C@](O[C@H](C)CC[C@@H](C)O)(c3ccccc3)O[C@@H]2C[C@H]1O (stereo partly specified) do in these assays?
Myeloid diff 2: inactive; beta cell repl: -2; SENP1 inh: 1; MT1-MMP act inh: -6; DAGLB inhibitor: -1; CendR NRP1 mod: 5

Results for O=[N+]([O-])c1ccc(-c2ccc(/C=N/Nc3nc(N4CCCCC4)nc(N4CCCCC4)n3)o2)cc1 ?
Myeloid diff 2: active; beta cell repl: -4; SENP1 inh: -24; MT1-MMP act inh: -69; CendR NRP1 mod: -15

What do the screens show for `COCCN1C=C2C(=O)C(C)(OC(=O)C3CCCC3)C(=O)C(c3ccccc3)=C2C=C1CCCC(=O)OC` (stereo unspecified)?
Myeloid diff 2: inactive; beta cell repl: -3; SENP1 inh: -7; MT1-MMP act inh: -2; DAGLB inhibitor: -1; CendR NRP1 mod: 26*

What do the screens show for `Cc1ccc(NC(=O)c2ccc3nccnc3c2)c(C)c1`?
Myeloid diff 2: inactive; beta cell repl: 2; SENP1 inh: -2; MT1-MMP act inh: -6; DAGLB inhibitor: -1; CendR NRP1 mod: 8

What do the screens show for `C/C=C(\C)C(=O)OC1[C@H](OC(C)=O)C2(CO)C(CC1(C)C)C1=CCC3C4(C)CCC(O[C@@H]5O[C@H](C(=O)O)[C@@H](O[C@@H]6O[C@H](CO)[C@@H](O)[C@H](O)[C@H]6O)[C@H](O)[C@H]5O[C@H]5O[C@H](CO)[C@@H](O)[C@H](O)[C@H]5O)[C@](C)(CO)C4CCC3(C)[C@]1(C)C[C@H]2O` (stereo partly specified)?
Myeloid diff 2: inactive; SENP1 inh: 3; MT1-MMP act inh: -5; DAGLB inhibitor: 3; CendR NRP1 mod: -11

Results for CCN1c2ccccc2NC2C1C(C(C)=O)C(=O)N2c1ccc(Cl)cc1 (stereo unspecified) ?
Myeloid diff 2: active; beta cell repl: -4; SENP1 inh: -24; MT1-MMP act inh: -219; DAGLB inhibitor: 3; CendR NRP1 mod: -160

Results for Cn1c2ccccc2c2c(C(=O)N3CCN(c4ccccn4)CC3)cn(C3CCCC3)c(=O)c21 ?
Myeloid diff 2: inactive; beta cell repl: 1; SENP1 inh: 0; MT1-MMP act inh: 3; DAGLB inhibitor: 0; CendR NRP1 mod: 38*

What do the screens show for `Cn1cc(CN2C[C@]3(C)C[C@H]2CC(C)(C)C3)c(-c2ccc3c(c2)OCCO3)n1`?
Myeloid diff 2: inactive; beta cell repl: 0; SENP1 inh: -7; MT1-MMP act inh: -2; DAGLB inhibitor: -3; CendR NRP1 mod: -12

What do the screens show for `CCC(C)(C(=O)NC1CCCCC1)N(Cc1ccco1)C(=O)Cc1cccs1` (stereo unspecified)?
Myeloid diff 2: inactive; beta cell repl: 2; SENP1 inh: 1; MT1-MMP act inh: -4; DAGLB inhibitor: -2; CendR NRP1 mod: 3

Results for Cc1ccc(N2CC(C(=O)Nc3nnc(SCC(N)=O)s3)CC2=O)cc1 (stereo unspecified) ?
Myeloid diff 2: inactive; beta cell repl: -1; SENP1 inh: 1; MT1-MMP act inh: 0; DAGLB inhibitor: 0; CendR NRP1 mod: -13

Results for Cc1cn(CC(=O)NCCCn2ccnc2)c(=O)[nH]c1=O ?
Myeloid diff 2: inactive; SENP1 inh: 0; MT1-MMP act inh: 4; DAGLB inhibitor: -3; CendR NRP1 mod: 2

Results for Cc1noc(C)c1C(=O)N1CCC1(C)C(=O)NS(=O)(=O)c1cccc(Cl)c1 (stereo unspecified) ?
Myeloid diff 2: inactive; SENP1 inh: 1; MT1-MMP act inh: 2; CendR NRP1 mod: 41*

How did CC1(C)CC(=O)C=C(NCCN2CCN(C(=S)Nc3ccccc3)CC2)C1 do in these assays?
Myeloid diff 2: inactive; beta cell repl: 0; SENP1 inh: -1; MT1-MMP act inh: 1; DAGLB inhibitor: -2; CendR NRP1 mod: 13

How did O=C(COc1ccccc1)N(Cc1cccs1)C1CCS(=O)(=O)C1 (stereo unspecified) do in these assays?
Myeloid diff 2: inactive; beta cell repl: -1; SENP1 inh: 0; MT1-MMP act inh: -2; DAGLB inhibitor: -1; CendR NRP1 mod: 7

Results for O=c1cc(-c2ccccc2)[nH]c2ccc(F)cc12 ?
Myeloid diff 2: inactive; SENP1 inh: 1; MT1-MMP act inh: 9; DAGLB inhibitor: -1; CendR NRP1 mod: 23*
